{"source": "paper PMC2225614", "about": "(The Journal of General Physiology, 2001)", "key": {"[1]": {"target": "T1, α-subunit of the bovine retinal rod CNG channel (RETα) (Bos taurus, UniProt Q00194)", "T1 sequence (Q00194 1-690)": "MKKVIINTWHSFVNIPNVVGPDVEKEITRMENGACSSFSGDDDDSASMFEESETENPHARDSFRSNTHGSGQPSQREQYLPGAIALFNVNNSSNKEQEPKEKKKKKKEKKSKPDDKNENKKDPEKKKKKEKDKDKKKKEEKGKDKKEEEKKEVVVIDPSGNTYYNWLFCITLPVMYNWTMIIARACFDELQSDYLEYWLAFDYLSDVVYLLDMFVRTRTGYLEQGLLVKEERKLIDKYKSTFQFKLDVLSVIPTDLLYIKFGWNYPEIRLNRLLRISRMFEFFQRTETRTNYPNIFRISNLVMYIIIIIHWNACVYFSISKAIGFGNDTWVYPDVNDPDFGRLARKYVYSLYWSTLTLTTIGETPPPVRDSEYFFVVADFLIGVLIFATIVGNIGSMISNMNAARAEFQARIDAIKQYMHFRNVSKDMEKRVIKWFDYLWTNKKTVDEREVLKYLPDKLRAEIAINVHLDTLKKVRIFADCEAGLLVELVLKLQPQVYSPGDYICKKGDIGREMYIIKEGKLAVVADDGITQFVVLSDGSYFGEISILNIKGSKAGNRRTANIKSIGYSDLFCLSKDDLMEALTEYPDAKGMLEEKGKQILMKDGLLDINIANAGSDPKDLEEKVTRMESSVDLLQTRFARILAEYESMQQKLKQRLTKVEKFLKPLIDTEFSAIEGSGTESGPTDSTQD", "format": "biochemical", "conditions": "for Ki: Ki (apparent affinity)", "how_it_was_run": "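RETα was expressed in oocytes from 50 nl of 50 ng/μl RNA. Inside-out patches were held at −75 mV in symmetrical NaCl/EGTA/EDTA/HEPES, pH 7.5, with solution exchange within 50 ms. Current was normalized to Imax: residual current after 1 min preexposure then 2 mM cGMP, or steady-state current with compound added during 2 mM cGMP. Ki and Hill coefficient came from a modified Hill fit; τa from single-exponential fits; mean ± SEM.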"}, "[2]": {"target": "T1, α-subunit of the bovine retinal rod CNG channel (RETα)", "format": "biochemical", "conditions": "for opening allosteric constant (L): L = Po/(1 − Po)"}, "[3]": {"target": "T2, CHM25 (RETα with H420 substituted with an asparagine) (Bos taurus, UniProt Q00194, H420Q)", "T2 sequence (Q00194 1-690 H420Q)": "T1 sequence (Q00194 1-690) with H420Q", "test": "Genistein inhibition of closed chimeric channel CHM25", "format": "biochemical, bovine/rat", "conditions": "genistein applied on closed channels", "how_it_was_run": "(§1)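 Chimeric RETα/OLFα channels were expressed in Xenopus oocytes (50 nl of 50 ng/μl RNA, 2–7 d), and the vitelline membrane was removed. Inside-out patches were bathed in symmetrical 115 mM NaCl, 5 mM EGTA, 1 mM EDTA, 5 mM HEPES, pH 7.5, held at −75 mV. Test compound was preapplied 1 min to closed channels, then saturating 2 mM cGMP; residual current normalized to Imax.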"}, "[4]": {"system": "CHM 30 (converse substitution in OLFα background)", "test": "Genistein inhibition of closed chimeric channel CHM 30", "format": "biochemical, bovine/rat", "conditions": "closed channels"}, "[5]": {"system": "CHM17 (RETα with the OLFα cyclic nucleotide–binding domain)", "test": "Genistein inhibition of closed chimeric channel CHM17", "format": "biochemical, bovine/rat", "conditions": "closed channels", "how_it_was_run": "as §1"}, "[6]": {"system": "CHM11 (RETα with OLFα pore module: S5, P region, S6, initial C-linker)", "test": "Genistein inhibition of chimeric channel CHM11", "format": "biochemical, bovine/rat"}, "[7]": {"system": "CHM20 (S5 domain exchanged between RETα and OLFα)", "test": "Genistein inhibition of closed chimeric channel CHM20", "format": "biochemical, bovine/rat", "conditions": "closed channels", "how_it_was_run": "as §1"}, "[8]": {"system": "CHM22 (S5 domain exchanged between RETα and OLFα)", "test": "Genistein inhibition of closed chimeric channel CHM22", "format": "biochemical, bovine/rat", "conditions": "closed channels", "how_it_was_run": "as §1"}, "[9]": {"system": "CHM 19 (RETα with the OLFα pore)", "test": "Genistein inhibition of closed chimeric channel CHM 19", "format": "biochemical, bovine/rat", "conditions": "closed channels", "how_it_was_run": "as §1"}, "[10]": {"system": "α-subunit of the rat olfactory CNG channel (OLFα)", "conditions": "ref Molokanova et al. 2000; cited from earlier work"}, "[11]": {"conditions": "after genistein application, saturating cGMP"}}, "note": "Substitutions are numbered along the chain they refer to. Where two headings read alike, the source gives them in different places.", "data": [{"smiles": "O=c1c(-c2ccc(O)cc2)coc2cc(O)cc(O)c12", "note": "[genistein]", "values": [{"measurement": "Ki", "setting": "[1]; closed channels", "value": "4.3 ± 0.9", "unit": "µM"}, {"measurement": "Ki", "setting": "[1]; fully activated channels (saturating cGMP)", "value": "84.1 ± 6.8", "unit": "µM"}, {"measurement": "Hill coefficient of genistein inhibition", "setting": "[1]; closed channels", "value": "1.97 ± 0.08"}, {"measurement": "dissociation of genistein–PTK from closed channels (time)", "setting": "[1]; closed channels", "value": "> 1", "unit": "min"}, {"measurement": "residual current, of maximal current", "setting": "[1]; closed channels pretreated with Ni^2+ and genistein for 1 min", "value": "32.1 ± 3.4", "unit": "%"}, {"measurement": "residual current, of maximal current", "setting": "[1]; closed channels pretreated with genistein alone", "value": "1.3 ± 0.8", "unit": "%"}, {"measurement": "association time constant (τa)", "setting": "[1]; closed channels, 10 μM genistein", "value": "9.1 ± 0.4", "unit": "s"}, {"measurement": "association time constant (τa)", "setting": "[1]; closed channels, 25 μM genistein", "value": "8.9 ± 0.6", "unit": "s"}, {"measurement": "association time constant (τa)", "setting": "[1]; closed channels, 100 μM genistein", "value": "8.6 ± 0.7", "unit": "s"}, {"measurement": "dissociation time constant", "setting": "[1]; closed channels, first of two exponentials, 1-s cGMP puffs every 15 s", "value": 66, "unit": "s"}, {"measurement": "dissociation time constant", "setting": "[1]; closed channels, second of two exponentials, 1-s cGMP puffs every 15 s", "value": 808, "unit": "s"}, {"measurement": "association time constant (τa)", "setting": "[1]; closed channels, single exponential fit, Fig. 2 A, 100 μM genistein", "value": 9.3, "unit": "s"}, {"measurement": "Hill coefficient of genistein inhibition", "setting": "[1]; fully activated channels", "value": "1.02 ± 0.03"}, {"measurement": "association time constant (τa)", "setting": "[1]; fully activated channels, 25 μM genistein", "value": "12.1 ± 0.6", "unit": "s"}, {"measurement": "association time constant (τa)", "setting": "[1]; fully activated channels, 100 μM genistein", "value": "12.6 ± 0.7", "unit": "s"}, {"measurement": "association time constant (τa)", "setting": "[1]; fully activated channels, 250 μM genistein", "value": "12.6 ± 0.9", "unit": "s"}, {"measurement": "association time constant (τa)", "setting": "[1]; fully activated channels, single exponential fit, Fig. 2 B", "value": 13.1, "unit": "s"}, {"measurement": "dissociation time constant", "setting": "[1]; fully activated channels, single exponential, after 1 min preexposure", "value": 14.4, "unit": "s"}, {"measurement": "efficacy of genistein inhibition", "setting": "[1]; fully activated channels, steady-state current in saturating cGMP", "value": "65 ± 6", "unit": "%"}, {"measurement": "change in cGMP sensitivity", "setting": "[1]; genistein applied on fully activated channels", "value": "fourfold decrease"}, {"measurement": "inhibition at 100 µM", "setting": "[1]; read-out: inhibition of macroscopic current", "value": 41, "unit": "%"}, {"measurement": "fraction of steady-state current from channels devoid of genistein–PTK", "setting": "[1]; saturating cGMP plus genistein, Fig. 3 B protocol", "value": "< 60", "unit": "%"}, {"measurement": "effect on single-channel current", "setting": "[2]; 100 μM genistein, saturating cGMP", "value": "unaffected"}, {"measurement": "decrease in the average Po", "setting": "[2]; 100 μM genistein, saturating cGMP, six patches", "value": "39 ± 6", "unit": "%"}, {"measurement": "Po during periods of high activity (bursty pattern)", "setting": "[2]; [11]", "value": "0.4–0.9"}, {"measurement": "duration of high-Po periods", "setting": "[2]; [11]", "value": "15 to 30", "unit": "s"}, {"measurement": "duration of silent periods (Po = 0)", "setting": "[2]; [11]", "value": "10 to 80", "unit": "s"}, {"measurement": "single-channel current (i)", "setting": "[2]; after preexposure to 100 μM genistein, Fig. 6 A", "value": 1.97, "unit": "pA"}, {"measurement": "single-channel current (i)", "setting": "[2]; after preexposure to 100 μM genistein, Fig. 6 B", "value": 1.96, "unit": "pA"}, {"measurement": "Po, intermediate gating mode", "setting": "[2]; after preexposure to 100 μM genistein, all four patches with this mode", "value": "0.39 ± 0.08"}, {"measurement": "decrease of L compared with control", "setting": "[2]; in the presence of genistein", "value": "30–1,000 fold"}, {"measurement": "single-channel current (i)", "setting": "[2]; in the presence of genistein, 2 mM cGMP, −80 mV, Fig. 5 B", "value": 1.97, "unit": "pA"}, {"measurement": "open probability (Po)", "setting": "[2]; in the presence of genistein, 2 mM cGMP, −80 mV, Gaussian fit, Fig. 5 B", "value": 0.529}, {"measurement": "free energy of channel opening (ΔGopening)", "setting": "[2]; one genistein molecule", "value": 0.24, "unit": "kcal/mol"}, {"measurement": "opening allosteric constant (L)", "setting": "[2]; one genistein molecule bound", "value": 0.61}, {"measurement": "opening allosteric constant (L)", "setting": "[2]; two genistein molecules bound", "value": 0.02}, {"measurement": "genistein inhibition", "setting": "[3]", "value": "complete inhibition"}, {"measurement": "genistein inhibition", "setting": "[4]", "value": "neither substitution introduced genistein inhibition"}, {"measurement": "genistein inhibition", "setting": "[5]", "value": "complete inhibition"}, {"measurement": "maximal inhibition", "setting": "[6]; closed state, 500 μM genistein", "value": "~15", "unit": "%"}, {"measurement": "genistein sensitivity", "setting": "[6]; open state, up to 500 μM genistein", "value": "completely insensitive"}, {"measurement": "effect of domain exchange on genistein inhibition", "setting": "[7]", "value": "did not alter genistein inhibition"}, {"measurement": "effect of domain exchange on genistein inhibition", "setting": "[8]", "value": "did not alter genistein inhibition"}, {"measurement": "effect of domain exchange on genistein inhibition", "setting": "[9]", "value": "did not alter genistein inhibition"}, {"measurement": "genistein inhibition", "setting": "[10]", "value": "do not exhibit genistein inhibition"}]}]}
